ChEMBL document CHEMBL1933039, “6-alkylsalicylates are selective Tip60 inhibitors and target the acetyl-CoA binding site” (Eur J Med Chem, 2012)
Activity calls are given as the source filed them. The calls are words filed in the database; no cut-off is given here.

Legend:
[1] = target: Histone acetyltransferase KAT5 (Homo sapiens) (UniProt Q92993); assay: Inhibition of His-tagged human recombinant Tip60 expressed in Escherichia coli BL21(DE3) cells using [14C][…] and histone H4 as substrate at 200 uM after 5 mins by scintillation counting
In short: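 Single-point screen at 200 µM inhibitor: 100 nM Tip60, 10 µM [14C]Ac-CoA, 100 µM H4-20 peptide in 50 mM HEPES pH 8.0, 0.1 mM EDTA, BSA, 1 mM DTT, 0.1% Triton X-100, 2% DMSO. Components equilibrated 5 min at 30 °C before enzyme start. Products spotted on P81 paper, washed with bicarbonate, counted by scintillation. No-enzyme background subtracted.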

[2] = target: Histone acetyltransferase p300 (Homo sapiens) (UniProt Q09472); assay: Inhibition of human recombinant His-tagged p300 HAT domain expressed in Escherichia coli BL21(DE3) cells using [14C][…] and histone H4 as substrate at 200 uM after 5 mins by scintillation counting
In short: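 Single-point screen at 200 µM inhibitor: 5 nM p300, 10 µM [14C]Ac-CoA, 100 µM H4-20 peptide in 50 mM HEPES pH 8.0, EDTA, BSA, DTT, Triton X-100, 2% DMSO, 30 °C. Enzyme-initiated after 5 min equilibration. Radioactivity on P81 paper counted. No-enzyme background subtracted.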

[3] = target: Histone acetyltransferase KAT5 (Homo sapiens) (UniProt Q92993); assay: Inhibition of Tip60-mediated histone H3 acetylation in human HeLa nuclear extracts at 200 uM after 15 mins by ELISA
In short: (§1)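 HeLa nuclear extract (Dignam method) at 2.5 µg/mL final protein as enzyme source. Biotinylated H3 (aa 1–21) or H4 (aa 2–24) peptide immobilized on streptavidin. Reaction run 15 min in 50 mM HEPES pH 7.4, 0.01% Triton X-100, 0.1 mM EDTA, BSA, 1 mM DTT. Anti-acetyl-lysine ELISA readout. Triplicates, normalized to no-inhibitor and no-enzyme controls.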

[4] = target: Histone acetyltransferase KAT5 (Homo sapiens) (UniProt Q92993); assay: Inhibition of Tip60-mediated histone H3 acetylation in human HeLa nuclear extracts at 50 uM after 15 mins by ELISA; in short: as §1
[5] = target: Histone acetyltransferase KAT5 (Homo sapiens) (UniProt Q92993); assay: Inhibition of Tip60-mediated histone H4 acetylation in human HeLa nuclear extracts at 200 uM after 15 mins by ELISA; in short: as §1
[6] = target: Histone acetyltransferase KAT2B (Homo sapiens) (UniProt Q92831); assay: Inhibition of human recombinant His-tagged PCAF HAT domain expressed in Escherichia coli BL21(DE3) cells using [14C][…] and histone H3 as substrate at 200 uM after 5 mins by scintillation counting
[7] = target: Histone acetyltransferase p300 (Homo sapiens) (UniProt Q09472); assay: Inhibition of human recombinant His-tagged p300 HAT domain expressed in Escherichia coli BL21(DE3) cells using [14C][…] and histone H4 as substrate at >200 uM after 5 mins by scintillation counting
[8] = target: Histone acetyltransferase KAT5 (Rattus norvegicus) (UniProt Q99MK2); assay: Inhibition of Tip60-mediated histone H3 acetylation in rat brain extracts at 30 uM after 15 mins by ELISA; type: tissue-based
In short: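 Rat brain-region nuclear extracts (Dignam method) at 40 µg/mL final protein. Inhibitor at 30 µM. Histone peptide immobilized via streptavidin, 15 min reaction in HEPES pH 7.4 buffer, anti-acetyl-lysine ELISA. Triplicates for each of two animals. Blank values subtracted.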

[9] = target: T1, Histone acetyltransferase KAT8 (Homo sapiens, UniProt Q9H7Z6); assay: Inhibition of human MOF expressed in Escherichia coli BL21(DE3) cells using [14C]AC-CoA and histone H4 as substrate after 5 mins by scintillation counting
T1 sequence (Q9H7Z6 whole entry): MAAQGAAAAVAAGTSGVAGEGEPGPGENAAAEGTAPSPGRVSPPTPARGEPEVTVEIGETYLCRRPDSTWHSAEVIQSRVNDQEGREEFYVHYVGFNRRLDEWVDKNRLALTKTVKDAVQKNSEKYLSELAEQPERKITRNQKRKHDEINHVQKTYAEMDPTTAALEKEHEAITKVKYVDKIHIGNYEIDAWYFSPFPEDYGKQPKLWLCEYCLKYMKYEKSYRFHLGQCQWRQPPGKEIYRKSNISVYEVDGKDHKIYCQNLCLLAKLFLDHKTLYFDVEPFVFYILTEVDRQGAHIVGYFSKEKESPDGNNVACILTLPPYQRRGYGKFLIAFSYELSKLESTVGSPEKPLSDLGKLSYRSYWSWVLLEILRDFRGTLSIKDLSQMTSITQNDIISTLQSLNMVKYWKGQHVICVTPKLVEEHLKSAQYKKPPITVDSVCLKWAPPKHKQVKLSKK

[10] = target: Histone acetyltransferase KAT5 (Homo sapiens) (UniProt Q92993)
[11] = target: Histone acetyltransferase KAT5 (Homo sapiens) (UniProt Q92993); remark: listed apart in the source
[12] = target: Histone acetyltransferase KAT5 (Rattus norvegicus) (UniProt Q99MK2); assay: Inhibition of Tip60-mediated histone H3 acetylation in rat brain extracts at 30 uM after 15 mins by ELISA
[13] = target: Histone acetyltransferase KAT2B (Homo sapiens) (UniProt Q92831); assay: Inhibition of human recombinant His-tagged PCAF HAT domain expressed in Escherichia coli BL21(DE3) cells using [14C][…] and histone H3 as substrate at >200 uM after 3.5 mins by scintillation counting
[14] = target: Histone acetyltransferase KAT5 (Homo sapiens) (UniProt Q92993); assay: Inhibition of Tip60-mediated histone H4 acetylation in human HeLa nuclear extracts at 50 uM after 15 mins by ELISA; in short: as §1

Histone acetyltransferase KAT5 (Rattus norvegicus), sequence (Q99MK2 whole entry, the tested form may be a part): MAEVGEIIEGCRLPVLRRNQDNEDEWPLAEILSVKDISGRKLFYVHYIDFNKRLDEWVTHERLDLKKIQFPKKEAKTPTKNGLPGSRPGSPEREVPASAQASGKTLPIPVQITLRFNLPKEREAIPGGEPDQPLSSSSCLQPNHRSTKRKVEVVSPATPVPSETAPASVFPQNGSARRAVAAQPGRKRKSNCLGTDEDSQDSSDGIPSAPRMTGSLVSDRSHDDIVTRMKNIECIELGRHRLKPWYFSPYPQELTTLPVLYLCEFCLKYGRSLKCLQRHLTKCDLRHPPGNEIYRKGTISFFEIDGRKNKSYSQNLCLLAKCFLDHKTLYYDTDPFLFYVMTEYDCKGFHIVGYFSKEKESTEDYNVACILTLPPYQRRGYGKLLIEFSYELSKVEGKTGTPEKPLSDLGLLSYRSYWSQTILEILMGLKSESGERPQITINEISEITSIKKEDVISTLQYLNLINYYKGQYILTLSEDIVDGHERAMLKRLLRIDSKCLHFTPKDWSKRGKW
Histone acetyltransferase p300 (Homo sapiens), sequence (Q09472 whole entry, the tested form may be a part): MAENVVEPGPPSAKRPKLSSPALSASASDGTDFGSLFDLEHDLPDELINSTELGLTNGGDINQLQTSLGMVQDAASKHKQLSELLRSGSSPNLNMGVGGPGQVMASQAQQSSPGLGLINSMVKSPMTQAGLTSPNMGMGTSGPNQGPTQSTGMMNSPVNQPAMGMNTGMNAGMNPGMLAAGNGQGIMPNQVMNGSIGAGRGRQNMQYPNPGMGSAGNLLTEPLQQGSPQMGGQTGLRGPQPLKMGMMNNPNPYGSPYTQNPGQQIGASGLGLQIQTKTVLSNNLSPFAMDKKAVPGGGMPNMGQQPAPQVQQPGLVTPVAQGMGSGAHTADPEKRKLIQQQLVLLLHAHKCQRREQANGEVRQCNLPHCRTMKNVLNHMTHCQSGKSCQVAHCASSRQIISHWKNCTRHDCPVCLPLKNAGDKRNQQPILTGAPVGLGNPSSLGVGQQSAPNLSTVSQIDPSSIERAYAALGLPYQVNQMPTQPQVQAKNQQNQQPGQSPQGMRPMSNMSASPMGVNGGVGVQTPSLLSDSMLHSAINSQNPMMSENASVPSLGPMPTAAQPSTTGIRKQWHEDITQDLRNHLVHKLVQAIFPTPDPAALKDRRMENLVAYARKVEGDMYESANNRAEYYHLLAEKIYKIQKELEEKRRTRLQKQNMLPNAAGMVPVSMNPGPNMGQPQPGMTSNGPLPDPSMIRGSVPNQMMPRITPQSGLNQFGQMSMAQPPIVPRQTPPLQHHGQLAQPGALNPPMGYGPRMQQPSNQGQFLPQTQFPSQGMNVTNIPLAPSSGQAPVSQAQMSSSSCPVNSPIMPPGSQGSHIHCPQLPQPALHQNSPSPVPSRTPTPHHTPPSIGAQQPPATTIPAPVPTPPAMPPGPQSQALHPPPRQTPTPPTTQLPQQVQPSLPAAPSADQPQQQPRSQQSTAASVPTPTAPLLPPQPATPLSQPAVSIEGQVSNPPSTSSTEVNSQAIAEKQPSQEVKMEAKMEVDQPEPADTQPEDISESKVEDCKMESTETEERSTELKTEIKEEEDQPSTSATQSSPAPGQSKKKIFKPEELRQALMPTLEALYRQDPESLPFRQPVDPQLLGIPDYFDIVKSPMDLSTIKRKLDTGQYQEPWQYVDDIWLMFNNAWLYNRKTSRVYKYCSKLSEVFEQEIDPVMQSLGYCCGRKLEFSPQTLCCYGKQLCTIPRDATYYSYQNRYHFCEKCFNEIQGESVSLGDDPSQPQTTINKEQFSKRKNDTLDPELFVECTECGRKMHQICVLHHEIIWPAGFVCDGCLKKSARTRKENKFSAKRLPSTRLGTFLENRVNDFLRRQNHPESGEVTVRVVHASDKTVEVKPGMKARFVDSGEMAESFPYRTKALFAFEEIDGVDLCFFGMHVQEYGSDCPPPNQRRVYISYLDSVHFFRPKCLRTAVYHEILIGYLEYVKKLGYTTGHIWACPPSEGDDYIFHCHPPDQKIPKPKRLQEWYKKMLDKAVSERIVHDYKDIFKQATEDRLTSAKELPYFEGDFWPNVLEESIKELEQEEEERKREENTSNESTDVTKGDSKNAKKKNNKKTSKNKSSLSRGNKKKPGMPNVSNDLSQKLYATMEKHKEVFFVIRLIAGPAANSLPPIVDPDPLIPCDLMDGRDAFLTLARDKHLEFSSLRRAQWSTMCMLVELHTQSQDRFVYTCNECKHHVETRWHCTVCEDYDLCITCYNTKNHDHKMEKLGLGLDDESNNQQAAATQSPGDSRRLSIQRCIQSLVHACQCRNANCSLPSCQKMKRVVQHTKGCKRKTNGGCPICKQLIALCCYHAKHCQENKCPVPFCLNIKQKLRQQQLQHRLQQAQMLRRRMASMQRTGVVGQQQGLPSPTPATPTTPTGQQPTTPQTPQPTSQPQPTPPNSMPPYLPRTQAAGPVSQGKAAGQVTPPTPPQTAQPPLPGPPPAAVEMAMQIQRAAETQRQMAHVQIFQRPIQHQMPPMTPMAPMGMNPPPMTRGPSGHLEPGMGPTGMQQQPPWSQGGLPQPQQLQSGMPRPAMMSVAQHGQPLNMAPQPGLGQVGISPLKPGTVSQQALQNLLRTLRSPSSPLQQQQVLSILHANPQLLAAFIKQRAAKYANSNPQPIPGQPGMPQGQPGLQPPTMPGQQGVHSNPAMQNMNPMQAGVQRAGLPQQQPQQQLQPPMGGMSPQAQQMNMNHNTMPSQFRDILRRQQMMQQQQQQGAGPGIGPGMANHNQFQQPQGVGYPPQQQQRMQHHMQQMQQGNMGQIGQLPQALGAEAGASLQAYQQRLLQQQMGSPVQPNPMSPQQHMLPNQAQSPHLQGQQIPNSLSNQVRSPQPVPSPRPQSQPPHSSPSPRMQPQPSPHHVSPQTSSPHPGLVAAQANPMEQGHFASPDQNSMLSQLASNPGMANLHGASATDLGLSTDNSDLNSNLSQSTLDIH
Histone acetyltransferase KAT2B (Homo sapiens), sequence (Q92831 whole entry, looked up, the tested form may be a part): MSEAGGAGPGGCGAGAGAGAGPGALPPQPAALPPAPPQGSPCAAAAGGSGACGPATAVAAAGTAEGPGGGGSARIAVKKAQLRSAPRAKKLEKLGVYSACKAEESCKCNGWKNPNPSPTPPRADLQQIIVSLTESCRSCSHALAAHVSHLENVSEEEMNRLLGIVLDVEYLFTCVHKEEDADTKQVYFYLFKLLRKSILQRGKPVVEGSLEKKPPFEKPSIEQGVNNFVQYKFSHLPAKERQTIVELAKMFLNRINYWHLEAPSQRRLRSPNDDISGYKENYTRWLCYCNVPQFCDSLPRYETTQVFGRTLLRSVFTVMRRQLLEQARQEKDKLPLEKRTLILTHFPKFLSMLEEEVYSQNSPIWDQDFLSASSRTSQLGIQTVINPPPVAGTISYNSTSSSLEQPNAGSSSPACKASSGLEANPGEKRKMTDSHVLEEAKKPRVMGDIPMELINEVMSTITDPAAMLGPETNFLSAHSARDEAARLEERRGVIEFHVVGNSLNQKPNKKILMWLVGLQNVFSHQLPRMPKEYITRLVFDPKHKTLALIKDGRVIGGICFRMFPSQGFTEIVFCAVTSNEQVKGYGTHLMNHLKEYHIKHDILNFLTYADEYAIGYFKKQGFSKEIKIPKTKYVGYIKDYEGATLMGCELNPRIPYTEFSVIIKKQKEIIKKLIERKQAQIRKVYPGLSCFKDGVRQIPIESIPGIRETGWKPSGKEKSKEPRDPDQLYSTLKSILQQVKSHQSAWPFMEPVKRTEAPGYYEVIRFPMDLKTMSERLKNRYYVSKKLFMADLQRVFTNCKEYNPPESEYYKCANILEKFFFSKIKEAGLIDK
Histone acetyltransferase KAT5 (Homo sapiens), sequence (Q92993 whole entry, looked up, the tested form may be a part): as the sequence (Q99MK2 whole entry, the tested form may be a part) above, with S175A counted along it

| inhibition [1] | inhibition [2] [%] | inhibition [3] [%] | inhibition [4] | inhibition [5] [%] | inhibition [6] [%] | inhibition [14] | SMILES | further results |
| --- | --- | --- | --- | --- | --- | --- | --- | --- |
| > 76% | < 35 | > 50 | Active | > 50 | < 35 |  | CCCCCCCCCCCCCCCc1cc(O)cc(O)c1C(=O)O |  |
|  |  | > 50 |  | > 50 |  |  | CCCCCCCCCCCCCC#Cc1ccccc1C(=O)OC |  |
| 88% | < 35 | > 50 | Active | > 50 | < 35 |  | CCCCCCCc1ccc(CCc2cccc(O)c2C(=O)O)cc1 | inhibition [7]: 30%; inhibition [8]: Active; IC50 [9]: 47 µM; Kii [10]: 572 µM; Kii [11]: 78 µM; inhibition [12]: Active; inhibition [13]: 3% |
| > 76% | < 20 | > 50 | Active | > 50 | < 20 | Active | C=CC/C=C\C/C=C\CCCCCCCc1cccc(O)c1C(=O)O | inhibition [7]: 40%; inhibition [8]: Active; inhibition [12]: Active |
| > 76% | < 35 | > 50 |  | > 50 | < 35 |  | CCCCCOc1ccc(CCc2cccc(O)c2C(=O)O)cc1C(C)=O |  |
| > 76% | < 35 | > 50 |  | > 50 | < 35 |  | CCCCCCCCCCc1cc(O)cc(O)c1C(=O)O |  |
| Active |  |  |  |  |  |  | CCCCCOc1ccc(CCc2cccc(O)c2C(=O)O)cc1C(C)O (stereo unspecified) |  |
|  |  | > 50 |  | > 50 |  |  | CCCCCCCCCCCCCCCc1ccccc1C(=O)O |  |
|  |  | > 50 |  | > 50 |  | Active | CCCCCOc1ccc(CCc2cccc(O)c2C(=O)O)cc1 |  |
| > 76% | < 35 | > 50 | Active | > 50 | < 35 |  | CC(C)CCCC(C)CCOc1ccc(CCc2cccc(O)c2C(=O)O)cc1 (stereo unspecified) |  |
|  |  |  | Active |  |  |  | CCCCCCCc1ccc(CCc2cc(O)cc(O)c2C(=O)O)cc1 |  |
| Active |  |  |  |  |  |  | COCCOc1ccc(CCc2cccc(O)c2C(=O)O)cc1 |  |
| > 76% | < 35 | > 50 | Active | > 50 | < 35 | Active | CCCCCCCCCCc1cccc(O)c1C(=O)O |  |
|  |  | > 50 |  | > 50 |  | Active | CCCCCOc1ccc(/C=C\c2cccc(O)c2C(=O)O)cc1 |  |
|  |  | > 50 | Active | > 50 |  |  | CCCCCCCOc1ccc(CCc2cccc(O)c2C(=O)O)cc1C(C)=O |  |
|  |  | > 50 |  | > 50 |  | Active | CCCCCCCCCCCCCCOc1ccc(CCc2cccc(O)c2C(=O)O)cc1 |  |
